# ChEMBL document CHEMBL1141492, “Potent, exceptionally selective, orally bioavailable inhibitors of TNF-alpha Converting Enzyme (TACE): novel 2-substituted-1H-benzo[d]imidazol-1-yl)methyl)benzamide P1' substituents” (Bioorg Med Chem Lett, 2008)
# Key:
# [1] = Protein binding in rat serum; format: ADME, cell-free
# [2] = Protein binding in dog serum; format: ADME, cell-free, Canis lupus familiaris
# [3] = Protein binding in human serum; format: ADME, cell-free
# Mus musculus = test: Reduction of LPS-induced TNFalpha level in orally dosed mouse after 1 hr; format: functional; settings: po
# In short: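 Mouse LPS endotoxemia model. LPS and test compound in vehicle were given together by oral gavage at t = 0 h, across several doses. Mice were euthanized 1 h post dose, blood was taken by cardiac puncture, and plasma TNF-α was measured. ED50 was calculated from the dose response.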
# Blood = test: Reduction of LPS-induced TNFalpha in human whole blood; format: functional, tissue-based
# In short: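 LPS-induced TNF-α production in human whole blood; suppression of TNF-α measured.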
# [4] = Apparent permeability across human Caco-2 cells; format: ADME, cell-based
# In short: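 Apparent permeability measured across Caco-2 cell monolayers in the apical-to-basolateral (A→B) direction.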
# Stromelysin-2 = Stromelysin-2 (Homo sapiens, UniProt P09238); test: Inhibition of MMP10
# In short: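 MMP Ki values come from a single determination.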
# [5] = target: T1, A disintegrin and metalloproteinase with thrombospondin motifs 5 (Homo sapiens, UniProt Q9UNA0); test: Inhibition of ADAMTS5
# T1 sequence (Q9UNA0 whole entry): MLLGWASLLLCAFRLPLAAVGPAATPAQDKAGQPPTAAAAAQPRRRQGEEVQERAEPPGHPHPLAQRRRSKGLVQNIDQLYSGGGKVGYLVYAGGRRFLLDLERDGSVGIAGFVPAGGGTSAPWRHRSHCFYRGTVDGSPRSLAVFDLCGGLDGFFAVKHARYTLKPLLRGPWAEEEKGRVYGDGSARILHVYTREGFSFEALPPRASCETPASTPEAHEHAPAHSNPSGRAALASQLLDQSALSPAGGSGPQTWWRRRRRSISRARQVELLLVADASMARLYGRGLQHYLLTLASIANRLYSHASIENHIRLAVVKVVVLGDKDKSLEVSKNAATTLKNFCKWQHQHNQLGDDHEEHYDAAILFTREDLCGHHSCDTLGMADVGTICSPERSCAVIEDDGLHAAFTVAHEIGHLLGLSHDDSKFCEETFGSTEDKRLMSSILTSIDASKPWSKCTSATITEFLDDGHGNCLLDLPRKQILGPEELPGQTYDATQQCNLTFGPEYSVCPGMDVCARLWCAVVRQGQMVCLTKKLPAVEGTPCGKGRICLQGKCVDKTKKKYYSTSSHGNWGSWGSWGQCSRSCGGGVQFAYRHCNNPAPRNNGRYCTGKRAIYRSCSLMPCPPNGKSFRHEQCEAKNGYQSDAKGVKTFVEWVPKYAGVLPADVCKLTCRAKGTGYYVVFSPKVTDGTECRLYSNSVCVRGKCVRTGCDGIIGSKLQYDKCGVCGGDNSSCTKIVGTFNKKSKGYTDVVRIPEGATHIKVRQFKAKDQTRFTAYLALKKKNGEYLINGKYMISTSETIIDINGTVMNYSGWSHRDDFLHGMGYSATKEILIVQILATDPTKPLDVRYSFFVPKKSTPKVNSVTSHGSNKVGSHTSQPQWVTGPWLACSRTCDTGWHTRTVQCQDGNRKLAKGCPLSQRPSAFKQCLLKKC
# [6] = Clearance in Sprague-Dawley rat at 5.0 mg/kg, iv; format: ADME, organism-based; set-up: dose 5 mg/kg, route intravenous; settings: in vivo
# In short: (§1)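 Discrete or cassette (n-in-1) dosing, given intravenously and orally. Sprague–Dawley rats received 5.0 mg/kg iv and 8.0 mg/kg po; beagle dogs received 2.0 mg/kg iv and 8.0 mg/kg po. Three animals per dosing group; averaged values reported. AUC is reported in nM h.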
# [7] = Oral bioavailability in Sprague-Dawley rat at 8.0 mg/kg; format: ADME, organism-based; settings: in vivo; in short: as §1
# [8] = Half life in Sprague-Dawley rat at 5.0 mg/kg, iv; format: ADME, organism-based; set-up: dose 5 mg/kg, route intravenous; settings: in vivo; in short: as §1
# [9] = Volume of distribution at steady state in Sprague-Dawley rat at 5.0 mg/kg, iv; format: ADME, organism-based; set-up: dose 5 mg/kg, route intravenous; settings: in vivo, read-out: Vdss; in short: as §1
# [10] = AUC in Sprague-Dawley rat at 5.0 mg/kg, iv; format: ADME, organism-based; set-up: dose 5 mg/kg, route intravenous; settings: plasma; in short: as §1
# [11] = Tmax in Sprague-Dawley rat at 8.0 mg/kg, po; format: ADME, organism-based; set-up: dose 8 mg/kg, route oral; settings: in vivo; in short: as §1
# [12] = Half life in Sprague-Dawley rat at 8.0 mg/kg, po; format: ADME, organism-based; set-up: dose 8 mg/kg, route oral; settings: in vivo; in short: as §1
# [13] = AUC in Sprague-Dawley rat at 8.0 mg/kg, po; format: ADME, organism-based; set-up: dose 8 mg/kg, route oral; settings: plasma; in short: as §1
# [14] = Half life in Beagle dog at 2.0 mg/kg, iv; format: ADME, organism-based, Canis lupus familiaris; set-up: dose 2 mg/kg, route intravenous; settings: in vivo; in short: as §1
# [15] = Clearance in Beagle dog at 2.0 mg/kg, iv; format: ADME, organism-based, Canis lupus familiaris; set-up: dose 2 mg/kg, route intravenous; settings: in vivo; in short: as §1
# [16] = Volume of distribution at steady state in Beagle dog at 2.0 mg/kg, iv; format: ADME, organism-based, Canis lupus familiaris; set-up: dose 2 mg/kg, route intravenous; settings: in vivo, read-out: Vdss; in short: as §1
# [17] = AUC in Beagle dog at 2.0 mg/kg, iv; format: ADME, organism-based, Canis lupus familiaris; set-up: dose 2 mg/kg, route intravenous; settings: plasma; in short: as §1
# [18] = AUC in Beagle dog at 8.0 mg/kg, po; settings: plasma
# [19] = Tmax in Beagle dog at 8.0 mg/kg, po; settings: in vivo
# [20] = Half life in Beagle dog at 8.0 mg/kg, po; settings: in vivo
# [21] = Oral bioavailability in Beagle dog at 8.0 mg/kg, po; settings: in vivo
# Stromelysin-2, sequence (P09238 whole entry): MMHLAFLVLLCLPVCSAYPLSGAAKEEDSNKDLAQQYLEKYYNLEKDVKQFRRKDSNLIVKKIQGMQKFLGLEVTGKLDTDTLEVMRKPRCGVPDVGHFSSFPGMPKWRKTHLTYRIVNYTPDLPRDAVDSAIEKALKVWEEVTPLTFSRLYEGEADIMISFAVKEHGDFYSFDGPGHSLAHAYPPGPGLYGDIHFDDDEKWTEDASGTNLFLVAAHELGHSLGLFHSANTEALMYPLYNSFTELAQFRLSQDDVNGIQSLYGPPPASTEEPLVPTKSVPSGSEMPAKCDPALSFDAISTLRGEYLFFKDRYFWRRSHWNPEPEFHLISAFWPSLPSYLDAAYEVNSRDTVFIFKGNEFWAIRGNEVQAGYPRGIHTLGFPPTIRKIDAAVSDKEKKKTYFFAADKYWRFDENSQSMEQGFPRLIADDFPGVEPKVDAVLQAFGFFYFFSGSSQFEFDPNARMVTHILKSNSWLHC
smiles,measurement,setting,value
O=C(N[C@@H]1CCOC[C@@H]1C(=O)NO)c1ccc(Cn2c(C(F)(F)F)nc3ccccc32)cc1,fraction unbound,[1],0.2
same,fraction unbound,[2],0.2
same,fraction unbound,[3],0.21
same,ED50,Mus musculus,1.9 mg/kg
same,IC50,Blood,232 nM
same,Papp,[4],0.7 ×10⁻⁶ cm/s
same,IC50,Stromelysin-2,> 10000 nM
same,Ki,[5],1000 nM
same,clearance,[6],26.7 mL/min/kg
same,bioavailability,[7],53%
same,half-life,[8],3.5 h
same,Vd,[9],1.5 L/kg
same,AUC,[10],6.85 µM·h
same,Tmax,[11],0.3 h
same,half-life,[12],2.4 h
same,AUC,[13],5.84 µM·h
same,half-life,[14],4.2 h
same,clearance,[15],10 mL/min/kg
same,Vd,[16],1 L/kg
same,AUC,[17],9.97 µM·h
same,AUC,[18],39.5 µM·h
same,Tmax,[19],0.5 h
same,half-life,[20],4.8 h
same,bioavailability,[21],99%
